Measurements published in ChEMBL document CHEMBL1800058, “Lathyrane diterpenoids from the roots of Euphorbia micractina and their biological activities” (J Nat Prod, 2011).
Activity calls are given as the source filed them. The calls are words filed in the database; no cut-off is given here.

What was measured:
Liver microsomes = test: Antioxidant activity against Fe2+-cystine-induced lipid peroxidation in rat liver microsomes at 10^-6 M after 15 mins by thiobarbituric acid method; format: functional; settings: Microsome
[1] = system: Human immunodeficiency virus 1; test: Antiviral activity against HIV1 harboring vesicular stomatitis virus glycoprotein infected in human 293T cells assessed as inhibition of viral replication at 10 uM after 48 hrs by luciferase activity based luminometer analysis; format: functional, organism-based
BGC-823 = test: Cytotoxicity against human BGC823 cells at 10^-6 M after 96 hrs by MTT assay; format: functional, cell-based
[2] = molecular target: T1, Tyrosine-protein phosphatase non-receptor type 1 (Homo sapiens) (UniProt P18031); test: Inhibition of human recombinant GST-tagged PTP1B assessed as conversion of para-nitrophenyl phosphate to para-nitrophenol at 10^-6 M after 10 mins by microplate spectrophotometer analysis
T1 sequence (whole entry): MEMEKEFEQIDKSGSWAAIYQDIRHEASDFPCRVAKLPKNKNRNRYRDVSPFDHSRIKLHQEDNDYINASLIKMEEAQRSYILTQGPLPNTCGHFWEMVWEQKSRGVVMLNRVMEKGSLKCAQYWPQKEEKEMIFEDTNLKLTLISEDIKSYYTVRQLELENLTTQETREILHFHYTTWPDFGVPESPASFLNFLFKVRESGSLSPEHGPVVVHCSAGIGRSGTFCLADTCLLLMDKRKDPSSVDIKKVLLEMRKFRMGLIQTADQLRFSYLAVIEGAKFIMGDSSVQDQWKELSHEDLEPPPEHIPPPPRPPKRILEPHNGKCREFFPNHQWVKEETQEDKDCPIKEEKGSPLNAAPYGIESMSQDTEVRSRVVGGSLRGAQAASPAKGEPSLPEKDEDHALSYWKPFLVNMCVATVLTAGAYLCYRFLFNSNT

Bel-7402 = test: Cytotoxicity against human Bel7402 cells at 10^-6 M after 96 hrs by MTT assay; format: functional, cell-based
MCF7 = test: Cytotoxicity against human MCF7 cells at 10^-6 M after 96 hrs by MTT assay; format: functional, cell-based
Aorta = test: Vasorelaxant activity in Sprague-Dawley rat […] thoracic aorta assessed as inhibition of phenylephrine-induced vasoconstriction at 10^-6 M relative to control; format: functional; set-up: scale not given: the % may be the effect or the level left
Procedure, shortened: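 Read-out was percent relaxation of phenylephrine-precontracted vessels. Verapamil served as the positive control at the same test concentration.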

HCT-8 = test: Cytotoxicity against human HCT8 cells at 10^-6 M after 96 hrs by MTT assay; format: functional, cell-based
KETR3 = test: Cytotoxicity against human Ketr3 cells at 10^-6 M after 96 hrs by MTT assay; format: functional, cell-based
A549 = test: Cytotoxicity against human A549 cells at 10^-6 M after 96 hrs by MTT assay; format: functional, cell-based
[3] = system: Human immunodeficiency virus 1; test: Antiviral activity against HIV1 harboring vesicular stomatitis virus glycoprotein infected in human 293T cells assessed as inhibition of viral replication after 48 hrs by luciferase activity based luminometer analysis; format: functional, organism-based; settings: Human immunodeficiency virus 1, HEK-293T

Row | Compound | Activity (Liver microsomes) | Activity [1] | Activity (BGC-823) | inhibition [2] | Activity (Bel-7402) | Activity (MCF7) | Activity (Aorta) | Activity (HCT-8) | Activity (KETR3) | Activity (A549) | IC50 [3]
1 | CC(=O)O[C@H]1/C(C)=C\C[C@H]2[C@H](/C=C(\C)C(=O)[C@@]3(OC(=O)c4ccccc4)C[C@H](C)[C@H](O)[C@H]13)C2(C)C | inactive | inactive | inactive | inactive | inactive | inactive | 50% | inactive | inactive | inactive | –
2 | CC(=O)O[C@@H]1[C@@H]2[C@H]3O[C@]3(C)CC[C@H]3[C@H](/C=C(\C)C(=O)[C@@]2(OC(=O)c2ccccc2)C[C@@H]1C)C3(C)C | inactive | inactive | inactive | inactive | inactive | inactive | 41% | inactive | inactive | inactive | –
3 | C/C1=C\[C@H]2[C@H](CC[C@@]3(C)O[C@@H]3[C@H]3[C@@H](OC(=O)c4ccccc4)[C@@H](C)C[C@]3(OC(=O)c3ccccc3)C1=O)C2(C)C | inactive | inactive | inactive | inactive | inactive | inactive | <30% | inactive | inactive | inactive | –
4 | C/C1=C/C[C@H]2[C@H](/C=C(\C)C(=O)[C@@]3(OC(=O)/C=C/c4ccccc4)C[C@H](C)[C@@H]4OC(C)(C)O[C@@H]1[C@@H]43)C2(C)C | inactive | – | inactive | inactive | inactive | inactive | <30% | inactive | inactive | inactive | –
5 | C/C1=C/C[C@H]2[C@@H](/C=C(\C)C(=O)[C@@]3(OC(=O)c4ccccc4)C[C@H](C)[C@H](O)[C@@H]3[C@@H]1O)C2(C)C | – | inactive | – | – | – | – | 53% | – | – | – | –
6 | CC(=O)O[C@]12C[C@H](C)[C@H](O)[C@@H]1[C@H]1O[C@]1(C)CC[C@H]1[C@H](/C=C(\C)C2=O)C1(C)C | inactive | inactive | inactive | inactive | inactive | inactive | <30% | inactive | inactive | inactive | –
7 | C/C1=C\[C@H]2[C@@H](O)[C@@H](C)C[C@]2(OC(=O)c2ccccc2)C(=O)/C(C)=C/[C@H]2[C@H](CC1)C2(C)C | inactive | inactive | inactive | inactive | inactive | inactive | 42% | inactive | inactive | inactive | –
8 | C/C1=C\[C@H]2[C@@H](OC(=O)/C=C/c3ccccc3)[C@@H](C)C[C@]2(O)C(=O)/C(C)=C/[C@H]2[C@H](CC1)C2(C)C | inactive | inactive | inactive | inactive | inactive | inactive | <30% | inactive | inactive | inactive | –
9 | CC(=O)O[C@H]1[C@@H](C)C[C@]2(OC(C)=O)C(=O)/C(C)=C/[C@H]3[C@H](CC/C(C)=C/[C@@H]12)C3(C)C | inactive | inactive | inactive | inactive | inactive | inactive | <30% | inactive | inactive | inactive | –
10 | CC(=O)O[C@@H]1[C@@H]2[C@H]3O[C@]3(C)CC[C@H]3[C@H](/C=C(\C)C(=O)[C@@]2(OC(C)=O)C[C@@H]1C)C3(C)C | inactive | inactive | inactive | inactive | inactive | inactive | <30% | inactive | inactive | inactive | –
11 | COc1ccc(CCN(C)CCCC(C#N)(c2ccc(OC)c(OC)c2)C(C)C)cc1OC (configuration not stated) [VERAPAMIL] | – | – | – | – | – | – | 44% | – | – | – | –
12 | C/C1=C/C[C@H]2[C@H](/C=C(\C)C(=O)[C@@]3(O)C[C@H](C)[C@H](O)[C@@H]3[C@H]1OC(=O)/C=C/c1ccccc1)C2(C)C | inactive | inactive | inactive | inactive | inactive | inactive | <30% | inactive | inactive | inactive | –
13 | C=C1CC[C@H]2[C@H](/C=C(\C)C(=O)[C@@]3(OC(=O)/C=C/c4ccccc4)C[C@H](C)[C@H](O)[C@@H]3[C@H]1O)C2(C)C | inactive | inactive | inactive | inactive | inactive | inactive | <30% | inactive | inactive | inactive | –
14 | C/C1=C\[C@H]2[C@H](CC[C@@]3(C)O[C@@H]3[C@H]3[C@@H](OC(=O)/C=C/c4ccccc4)[C@@H](C)C[C@]3(O)C1=O)C2(C)C | inactive | inactive | inactive | inactive | inactive | inactive | <30% | inactive | inactive | inactive | –
15 | C/C1=C/C[C@H]2[C@@H](/C=C(\C)C(=O)[C@@]3(O)C[C@H](C)[C@H](OC(=O)/C=C/c4ccccc4)[C@H]3[C@H]1O)C2(C)C | inactive | inactive | inactive | inactive | inactive | inactive | <30% | inactive | inactive | inactive | –
16 | C/C1=C\[C@H]2[C@H](CC[C@@]3(C)O[C@@H]3[C@H]3[C@@H](OC(=O)c4ccccc4)[C@@H](C)C[C@]3(O)C1=O)C2(C)C | inactive | inactive | inactive | inactive | inactive | inactive | 48% | inactive | inactive | inactive | –
17 | CC(=O)O[C@@H]1[C@@H]2[C@H]3O[C@]3(C)CC[C@H]3[C@H](/C=C(\C)C(=O)[C@@]2(O)C[C@@H]1C)C3(C)C | inactive | inactive | inactive | inactive | inactive | inactive | <30% | inactive | inactive | inactive | –
18 | CC(=O)O[C@@H]1[C@H]2[C@@H](O)/C(C)=C\C[C@H]3[C@H](/C=C(\C)C(=O)[C@@]2(OC(=O)c2ccccc2)C[C@@H]1C)C3(C)C | inactive | inactive | inactive | inactive | inactive | inactive | 48% | inactive | inactive | inactive | –
19 | C/C1=C\[C@H]2[C@@H](O)[C@@H](C)C[C@]2(OC(=O)/C=C/c2ccccc2)C(=O)/C(C)=C/[C@H]2[C@H](CC1)C2(C)C | inactive | – | inactive | inactive | inactive | inactive | <30% | inactive | inactive | inactive | 8.2 µM
